Data published in ChEMBL document CHEMBL3875206, “Design, synthesis and biological evaluation of 4'-aminochalcone-rivastigmine hybrids as multifunctional agents for the treatment of Alzheimer's disease” (Bioorg Med Chem, 2017).

Legend:
[1] = target: T1, Amine oxidase [flavin-containing] B (Homo sapiens, UniProt P27338); test: Inhibition of recombinant human MAO-B expressed in baculovirus infected High 5 insect cells 10 uM using kynuramine as substrate incubated for 30 mins by spectrofluorometric method relative to control; settings: 0.5 h
T1 sequence (P27338 whole entry): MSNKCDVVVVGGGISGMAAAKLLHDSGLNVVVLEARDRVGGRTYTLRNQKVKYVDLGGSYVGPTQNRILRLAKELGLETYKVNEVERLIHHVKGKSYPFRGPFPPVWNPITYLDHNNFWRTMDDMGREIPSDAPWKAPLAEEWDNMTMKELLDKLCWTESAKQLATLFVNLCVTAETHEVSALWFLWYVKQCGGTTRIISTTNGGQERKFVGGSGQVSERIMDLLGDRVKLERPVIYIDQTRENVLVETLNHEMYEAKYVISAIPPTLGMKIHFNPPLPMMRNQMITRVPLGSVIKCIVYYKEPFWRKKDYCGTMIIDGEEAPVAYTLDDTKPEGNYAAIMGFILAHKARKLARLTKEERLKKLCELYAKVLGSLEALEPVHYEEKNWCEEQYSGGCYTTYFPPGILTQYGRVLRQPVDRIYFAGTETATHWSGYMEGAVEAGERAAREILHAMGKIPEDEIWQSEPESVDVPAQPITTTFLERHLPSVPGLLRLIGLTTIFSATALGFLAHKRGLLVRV
Outline: (§1)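 Recombinant human MAO-A or MAO-B (7.5 µg/mL) with kynuramine substrate in 100 mM potassium phosphate pH 7.4 (KCl-isotonic), <4% DMSO, 30 min at 37 °C. Stopped with 2 N NaOH. 4-Hydroxyquinoline was measured fluorometrically (ex 310/em 400 nm) against a calibration curve. Single-point inhibition at 10 µM. IC50 from six-concentration sigmoidal curves, triplicate. SI = IC50(MAO-A)/IC50(MAO-B).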

[2] = Antioxidant activity assessed as trolox equivalents of AAPH radical scavenging activity at 5 uM preincubated for 15 mins followed by AAPH addition measured every 60 sec for 90 mins by ORAC-FL assay; format: functional
Outline: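 Peroxyl radicals generated by AAPH (12 mM final) at 37 °C in phosphate buffer pH 7.4 with fluorescein (150 nM final). Sample and fluorescein were preincubated 15 min before AAPH addition. Fluorescence (ex 485/em 535 nm) was read every 60 s for 90 min.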

[3] = target: T2, Amine oxidase [flavin-containing] A (Homo sapiens, UniProt P21397); test: Inhibition of recombinant human MAO-A expressed in baculovirus infected High 5 insect cells at 10 uM using kynuramine as substrate incubated for 30 mins by spectrofluorometric method relative to control; settings: 0.5 h; outline: as §1
T2 sequence (P21397 whole entry): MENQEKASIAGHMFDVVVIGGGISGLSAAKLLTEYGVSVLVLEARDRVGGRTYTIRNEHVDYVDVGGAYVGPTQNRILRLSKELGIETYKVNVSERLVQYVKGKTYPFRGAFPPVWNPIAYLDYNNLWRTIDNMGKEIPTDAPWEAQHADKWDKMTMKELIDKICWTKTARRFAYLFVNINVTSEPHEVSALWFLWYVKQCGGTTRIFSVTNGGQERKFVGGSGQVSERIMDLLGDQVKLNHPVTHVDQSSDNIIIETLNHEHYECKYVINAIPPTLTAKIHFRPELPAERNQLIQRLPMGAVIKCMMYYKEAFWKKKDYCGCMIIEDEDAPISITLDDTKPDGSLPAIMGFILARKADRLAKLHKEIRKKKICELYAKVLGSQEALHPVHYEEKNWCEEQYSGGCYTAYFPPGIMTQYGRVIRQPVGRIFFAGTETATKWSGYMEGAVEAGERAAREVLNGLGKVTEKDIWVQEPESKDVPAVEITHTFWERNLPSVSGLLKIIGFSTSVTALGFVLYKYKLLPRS

[4] = target: Amyloid-beta precursor protein (Homo sapiens) (UniProt P05067); test: Inhibition of self-induced aggregation of amyloid beta (1-42) (unknown origin) at 25 uM after 24 hrs by thioflavin T fluorescence-based fluorimetric method relative to control
Outline: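 Aβ1-42 was pretreated in HFIP, dried and stocked in DMSO. Aβ1-42 (25 µM final) was incubated with compound (25 µM final) in 50 mM phosphate buffer pH 7.4 at 37 °C for 24 h. 5 µM ThT in 50 mM glycine-NaOH pH 8.5 was then added. Fluorescence was read at ex 446/em 490 nm. Inhibition = (1−IFi/IFc)×100 after background subtraction, in triplicate.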

[5] = Inhibition of Cu2+-mediated aggregation of amyloid beta (1-42) (unknown origin) at 25 uM after 24 hrs by thioflavin T fluorescence-based fluorimetric method relative to control; format: functional
Outline: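 HFIP-pretreated Aβ1-42 (25 µM) was incubated with Cu2+ (25 µM), with or without compound (25 µM final), in 20 mM HEPES/150 mM NaCl pH 6.6 at 37 °C for 24 h. 5 µM ThT in 50 mM glycine-NaOH pH 8.5 was then added. Fluorescence was read at ex 446/em 490 nm. Percent inhibition was taken versus no-inhibitor control after background subtraction, in triplicate.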

[6] = Inhibition of rat serum BuChE at 50 uM using butyrylthiocholine iodide as substrate incubated for 15 mins by Ellman's method relative to control; settings: 0.25 h
Outline: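 Ellman method with 25% rat serum as BuChE source, butyrylthiocholine iodide 1 mmol/L, phosphate buffer pH 7.4, absorbance at 405 nm. Compounds tested at 50 µM. […] Triplicate wells.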

[7] = target: Acetylcholinesterase (Electrophorus electricus, UniProt O42275); test: Inhibition of electric eel AChE using acetylthiocholine iodide as substrate incubated for 15 mins by Ellman's method
Outline: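 Ellman spectrophotometric assay: electric eel AChE 0.05 U/mL final, acetylthiocholine iodide 1 mmol/L, phosphate buffer pH 8.0, range of compound concentrations.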

[8] = organism: Homo sapiens; test: Selectivity index, ratio of IC50 for recombinant human MAO-A expressed in baculovirus infected High 5 insect cells to IC50 for recombinant human MAO-B expressed in baculovirus infected High 5 insect cells
Outline: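 Recombinant human MAO-A or MAO-B (7.5 µg/mL) with kynuramine substrate in 100 mM potassium phosphate pH 7.4 (KCl-isotonic), <4% DMSO, 30 min at 37 °C. Stopped with 2 N NaOH. Single-point inhibition at 10 µM. IC50 from six-concentration sigmoidal curves, triplicate. SI = IC50(MAO-A)/IC50(MAO-B).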

[9] = target: T1, Amine oxidase [flavin-containing] B; test: Inhibition of recombinant human MAO-B expressed in baculovirus infected High 5 insect cells using kynuramine as substrate incubated for 30 mins by spectrofluorometric method; format: cell-based
[10] = Inhibition of rat serum BuChE using butyrylthiocholine iodide as substrate incubated for 15 mins by Ellman's method
Outline: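 Rat serum BuChE (25% serum) by Ellman method, butyrylthiocholine iodide 1 mmol/L, phosphate buffer pH 7.4, read at 405 nm. Compound concentrations varied, each in triplicate.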

[11] = target: T2, Amine oxidase [flavin-containing] A; test: Inhibition of recombinant human MAO-A expressed in baculovirus infected High 5 insect cells using kynuramine as substrate incubated for 30 mins by spectrofluorometric method

Sequence of Acetylcholinesterase (O42275 whole entry): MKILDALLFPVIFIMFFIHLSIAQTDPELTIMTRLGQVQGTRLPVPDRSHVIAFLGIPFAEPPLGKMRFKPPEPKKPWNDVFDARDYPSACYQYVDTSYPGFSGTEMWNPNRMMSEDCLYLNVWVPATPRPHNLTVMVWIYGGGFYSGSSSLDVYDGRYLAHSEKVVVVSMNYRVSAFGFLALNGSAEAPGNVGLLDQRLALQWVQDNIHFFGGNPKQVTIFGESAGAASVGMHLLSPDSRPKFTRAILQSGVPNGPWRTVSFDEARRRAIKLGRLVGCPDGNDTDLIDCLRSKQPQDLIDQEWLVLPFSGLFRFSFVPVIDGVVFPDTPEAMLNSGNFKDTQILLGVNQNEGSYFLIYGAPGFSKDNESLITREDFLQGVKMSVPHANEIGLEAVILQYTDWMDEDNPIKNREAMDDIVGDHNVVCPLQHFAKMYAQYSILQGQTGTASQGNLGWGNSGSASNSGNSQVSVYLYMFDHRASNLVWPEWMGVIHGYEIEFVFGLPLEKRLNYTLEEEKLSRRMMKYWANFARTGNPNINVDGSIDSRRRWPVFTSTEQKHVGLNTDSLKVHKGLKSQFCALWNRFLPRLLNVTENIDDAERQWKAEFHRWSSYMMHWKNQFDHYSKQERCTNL
Sequence of Amyloid-beta precursor protein (Homo sapiens) (P05067 whole entry): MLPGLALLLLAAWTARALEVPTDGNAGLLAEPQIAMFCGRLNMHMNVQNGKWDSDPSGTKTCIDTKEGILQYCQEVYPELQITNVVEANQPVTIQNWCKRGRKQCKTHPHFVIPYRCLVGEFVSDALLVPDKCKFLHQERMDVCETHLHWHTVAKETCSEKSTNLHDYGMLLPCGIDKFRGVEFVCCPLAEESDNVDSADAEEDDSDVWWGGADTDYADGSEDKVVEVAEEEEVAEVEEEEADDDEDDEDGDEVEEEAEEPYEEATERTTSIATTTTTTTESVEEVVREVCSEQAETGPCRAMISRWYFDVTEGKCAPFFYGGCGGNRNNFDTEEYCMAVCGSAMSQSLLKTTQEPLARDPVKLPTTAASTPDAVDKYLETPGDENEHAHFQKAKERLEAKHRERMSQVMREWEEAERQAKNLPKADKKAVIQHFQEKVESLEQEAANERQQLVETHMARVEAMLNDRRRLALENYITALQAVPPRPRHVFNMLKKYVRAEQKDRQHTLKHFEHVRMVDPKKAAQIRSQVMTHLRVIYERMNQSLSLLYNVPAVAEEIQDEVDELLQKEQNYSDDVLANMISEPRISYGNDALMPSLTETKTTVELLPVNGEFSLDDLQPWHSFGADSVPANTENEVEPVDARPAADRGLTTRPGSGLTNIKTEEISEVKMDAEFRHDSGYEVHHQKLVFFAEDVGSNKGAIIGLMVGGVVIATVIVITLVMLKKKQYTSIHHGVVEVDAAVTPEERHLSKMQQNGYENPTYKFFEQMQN

| Compound | inhibition at 10 µM [1] [%] | Activity [2] [µMequiv/µM] | inhibition at 10 µM [3] [%] | inhibition [4] [%] | inhibition [5] [%] | inhibition (INH) [6] [%] | IC50 [7] [µM] | Ratio IC50 [8] | IC50 [9] [µM] | IC50 [10] [µM] | IC50 [11] [µM] |
| --- | --- | --- | --- | --- | --- | --- | --- | --- | --- | --- | --- |
| CCN1CCN(C(=O)Oc2ccc(C(=O)/C=C/c3ccc(N(C)C)cc3)c(O)c2)CC1 | 30 | 2.54 | 42.5 | 83.2 | 89.2 | < 10 | 8.62 |  |  |  |  |
| CN(C)c1ccc(/C=C/C(=O)c2ccc(OC(=O)N3CCCCC3)cc2O)cc1 | 31.1 | 2.51 | 27.8 | 70.2 | 73.9 | < 10 | 6.9 |  |  |  |  |
| O=C(/C=C/c1ccc(N2CCOCC2)cc1)c1ccc(OC(=O)N2CCCC2)cc1O |  | 0.51 | 15.2 | 44.4 | 48.9 | < 10 | 63.5 | > 14.1 | 0.71 |  |  |
| CN(C)c1ccc(/C=C/C(=O)c2ccc(OC(=O)N3CCOCC3)cc2O)cc1 | 42.3 | 2.04 | 34.6 | 83.6 | 79.7 | < 10 | 8.01 |  |  |  |  |
| CN(C)c1ccc(/C=C/C(=O)c2ccc(OC(=O)N3CCCCC3)cc2OC(=O)N2CCCCC2)cc1 | 30.1 | 2.41 | 17 | 38 | 23.8 | < 10 | 32.4 |  |  |  |  |
| CN(C)c1ccc(/C=C/C(=O)c2ccc(OC(=O)N3CCN(Cc4ccccc4)CC3)cc2O)cc1 | 41.6 | 3.51 | 42.1 | 89.4 | 94.2 | < 10 | 21.4 |  |  |  |  |
| CN(C)c1ccc(/C=C/C(=O)c2ccc(OC(=O)N3CCCC3)cc2OC(=O)N2CCCC2)cc1 | 34.6 | 2.45 | 25.2 | 48 | 26.3 | < 10 | 30 |  |  |  |  |
| CCN(C)C(=O)Oc1cccc([C@H](C)N(C)C)c1 [RIVASTIGMINE] |  |  |  |  |  |  |  |  |  | 2.86 |  |
| CN1CCN(C(=O)Oc2ccc(C(=O)/C=C/c3ccc(N(C)C)cc3)c(O)c2)CC1 | 25.1 | 2.08 | 49.5 | 87.9 | 75.5 | < 10 | 11.9 |  |  |  |  |
| COc1cc(/C=C/C(=O)CC(=O)/C=C/c2ccc(O)c(OC)c2)ccc1O |  |  |  |  | 67.2 |  |  |  |  |  |  |
| O=C(/C=C/c1ccc(N2CCCC2)cc1)c1ccc(OC(=O)N2CCCC2)cc1O |  | 0.35 | 15.2 | 44.4 | 48.9 | < 10 | 14.1 |  | 0.71 |  |  |
| CCN(CC)C(=O)Oc1ccc(C(=O)/C=C/c2ccc(N(C)C)cc2)c(O)c1 |  | 2.2 | 24.4 | 76.7 | 49 | < 10 | 17.2 |  | 3.5 |  |  |
| CCN(C)C(=O)Oc1ccc(C(=O)/C=C/c2ccc(N(C)C)cc2)c(O)c1 |  | 3.14 | 25.9 | 98 | 88 | < 10 | 14.3 | > 4.76 | 2.1 |  |  |
| CCN(CC)c1ccc(/C=C/C(=O)c2ccc(OC(=O)N3CCCC3)cc2O)cc1 |  | 1.02 | 21 | 67.8 | 67.1 | < 10 | 11.7 |  | 6.7 |  |  |
| CN(C)C(=O)Oc1ccc(C(=O)/C=C/c2ccc(N(C)C)cc2)c(OC(=O)N(C)C)c1 | 5.1 | 2.16 | 34.6 | 34.7 | 56.2 | < 10 | > 100 |  |  |  |  |
| CN(C)c1ccc(/C=C/C(=O)c2ccc(OC(=O)N3CCOCC3)cc2OC(=O)N2CCOCC2)cc1 | 40.2 | 1.85 | 15 | 33.3 | 41.4 | < 10 | 58 |  |  |  |  |
| CN(C)c1ccc(/C=C/C(=O)c2ccc(O)cc2O)cc1 |  | 2 |  | 77.7 | 60.1 | < 10 | 78.2 | 13.4 | 0.31 |  | 4.06 |
| O=C(/C=C/c1ccc(N2CCCCC2)cc1)c1ccc(OC(=O)N2CCCC2)cc1O |  | 1.2 | 19.6 | 57.2 | 59.8 | < 10 | 10.6 |  | 0.78 |  |  |
| CN(C)C(=O)Oc1ccc(C(=O)/C=C/c2ccc(N(C)C)cc2)c(O)c1 |  | 2.62 |  | 90.8 | 77.9 | < 10 | 32.6 | 4.11 | 2.48 |  | 10.2 |
